# From PubChem
# The list is not random: actives were taken first. Their share in the collection is about 5.4%.
# hDAT+cocaine: changed human dopamine transporter uptake under cocaine IC80. Q01959. LLC-PK1 hDAT cells, [14C]-dopamine uptake with cocaine IC80; actives deviate in either direction. B-score at 10 µM. 110,000 tested, 1.3% active;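 active = Z score or B-score, a plate-position-corrected score, falls beyond the plate's 99.7% confidence bounds, in either direction; inactive = both scores lie inside the 99.7% bounds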;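 note: scored against the spread of the other compound wells on the same plate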
# Cav32 inh: human Cav3.2 channel inhibition, primary screen; Cav3.2-expressing cells, Fluo-4 calcium fluorescence FDSS; stronger effect = lower value; B-score at 10 µM; 100,000 tested, 4% active; AID 449739;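 active = single-dose well whose peak fluorescence ratio is a statistical outlier from its plate by either plate-standardised score or position-corrected B-score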
# HIV Rev-RRE inh: inhibitors of HIV-1 Rev-RRE RNA interaction; 97,000 tested, 0.79% active; Rev peptide-RRE RNA binding, FRET; P05866; inhibition, % at 8 µM;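 active = inhibition above the screen-wide mean plus 3 SD, cut at about 35% in these data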;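 note: 0% = median DMSO wells and 100% = median Neomycin B control wells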
#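 Assay system: labelled RRE RNA duplex and labelled Rev peptide / Medium: HEPES pH 7.5 salt buffer with EDTA / Reagent: labelled Rev peptide / Schedule: 5 + 15 min at 25 °C / Signal: FRET, excitation 480 nm, emission 540 nm donor and 671 nm acceptor / Benchmarks: DMSO and neomycin B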
# EphB4 antag: EphB4-ephrin-B2 interaction antagonism. P54760. EphB4 LBD / TNYL-RAW-Alexa532 peptide, fluorescence polarization. inhibition, % at 7 µM. 97,000 tested, 0.15% active;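 active = inhibition above the screen-wide mean inhibition plus 3 SD, cut at about 15% in these data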;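 note: 0% = DMSO wells and 100% = excess unlabeled TNYL-RAW peptide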
# Target sequence (P54760 whole entry, looked up, the tested form may be a part): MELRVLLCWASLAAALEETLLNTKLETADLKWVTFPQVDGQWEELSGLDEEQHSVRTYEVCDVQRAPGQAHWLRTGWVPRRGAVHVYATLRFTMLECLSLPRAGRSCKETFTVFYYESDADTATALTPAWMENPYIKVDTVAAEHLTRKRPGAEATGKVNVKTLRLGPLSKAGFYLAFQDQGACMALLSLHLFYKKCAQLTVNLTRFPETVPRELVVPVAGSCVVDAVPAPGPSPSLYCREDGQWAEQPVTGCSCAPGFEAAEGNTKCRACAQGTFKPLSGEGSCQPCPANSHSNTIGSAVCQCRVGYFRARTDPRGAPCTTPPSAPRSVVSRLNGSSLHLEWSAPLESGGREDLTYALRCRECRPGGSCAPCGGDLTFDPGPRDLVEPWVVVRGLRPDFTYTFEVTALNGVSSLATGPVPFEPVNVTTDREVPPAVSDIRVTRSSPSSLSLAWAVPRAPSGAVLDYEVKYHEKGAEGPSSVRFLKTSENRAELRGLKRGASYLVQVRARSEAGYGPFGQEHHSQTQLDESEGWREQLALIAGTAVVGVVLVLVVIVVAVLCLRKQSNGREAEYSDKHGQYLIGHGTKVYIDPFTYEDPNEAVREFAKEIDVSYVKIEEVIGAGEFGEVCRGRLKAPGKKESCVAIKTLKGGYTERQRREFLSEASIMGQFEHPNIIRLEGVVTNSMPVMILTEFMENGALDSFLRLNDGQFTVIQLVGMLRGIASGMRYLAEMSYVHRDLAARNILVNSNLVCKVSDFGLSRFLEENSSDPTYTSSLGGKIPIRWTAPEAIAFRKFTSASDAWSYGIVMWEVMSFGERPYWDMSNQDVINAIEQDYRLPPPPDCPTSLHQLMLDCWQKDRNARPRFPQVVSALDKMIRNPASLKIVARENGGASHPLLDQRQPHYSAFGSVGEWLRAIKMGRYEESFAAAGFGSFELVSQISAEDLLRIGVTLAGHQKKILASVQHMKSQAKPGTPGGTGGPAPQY
# The depositor's hits bear a star; . = no result given; [ ] = remark or other dose.
SMILES,hDAT+cocaine,Cav32 inh,HIV Rev-RRE inh,EphB4 antag
CC(C)Cn1c(-c2csc3c2CCCC3)n[nH]c1=S,.,.,-8,-5
COc1cccc(-c2cnc(NCc3cc(Cl)ccc3O)n2C)c1,1.8,-4.3*,0,-5
CC(=O)N(Cc1ccc(F)cc1)C1=C(NCc2ccccc2)C(=O)c2ccccc2C1=O,-4.3*,-5.1*,11,1
Cc1ccc(C(=O)Nn2cnc3scc(-c4cccs4)c3c2=O)c(O)c1,-0.83,-3.5*,5,5
CN(C)CCNC(=O)c1c(CSc2ccc(Cl)cc2)noc1C(=O)NCc1ccccc1,-1.8,-1.7,.,.
COc1ccc(C2NC3=C(CCC3)C3(C#N)C4(N=C(N)C23C#N)OCCO4)cc1 (stereo unspecified),-0.048,0.11,11,10
O=C(CC(SCc1ccco1)c1ccc(O)cc1)c1cccs1 (stereo unspecified),-0.86,-4.5*,3,-11
CCOC(=O)c1cnn(-c2ccccc2)c1NC(=O)C(F)(F)C(F)(F)C(F)(F)F,-1.5,-0.2,2,-5
CCOC(=O)CC(=O)Nc1ccc(C)cc1,-0.039,0.37,10,-2
Cc1ccc(C2(C)NC(=O)N(CCOc3ccccc3)C2=O)cc1 (stereo unspecified),-0.18,-3.3*,-2,5
CCN(CC)C(=O)CNC(=O)Cc1ccc(Cl)cc1,-0.16,0.055,6,-3
CCN(CC)C(=O)C1CC(c2ccc(OC)cc2)=NO1 (stereo unspecified),-0.17,-4.3*,8,6
CCCCc1ccc(-c2nc(NC(=O)C3C4CCC(O4)C3C(=O)O)sc2C)cc1 (stereo unspecified),-0.32,-0.73,3,4
CCN1CC=C2C(C#N)=C(N)C(C#N)(C#N)C(c3cc(Cl)ccc3Cl)C2C1 (stereo unspecified),.,.,66*,0
O=C(N[C@@H](Cc1ccccc1)C(=O)O)c1ccncc1,-0.29,0.35,.,.
COc1ccccc1N1CCN(c2nc3ccccc3nc2C(C#N)C(=O)OC(C)C)CC1 (stereo unspecified),0.058,-8.5*,3,-6
CC(=O)N1CCN2C(=O)C1CCCC(=O)c1cc(C)ccc12 (stereo unspecified),-1.1,0.2,2,3
COc1ccc(-n2c(SCCC#N)nnc2-c2cc(Cl)ccc2OC)cc1Cl,0.29,-4.3*,3,-1
NS(=O)(=O)c1cc2c(cc1C(F)(F)F)NC(Cc1ccccc1)NS2(=O)=O (stereo unspecified),-0.96,.,.,.
CCOC(=O)CN1C(=O)C(Sc2n[nH]c(-c3ccc(O)cc3)n2)CCc2ccccc21 (stereo unspecified),0.95,-6.5*,5,-3
Cc1ccc(N2C(=O)C(Cl)=C(NCc3ccccc3)C2=O)c(C)c1,0.034,-2.4,6,-2
O=C(Cc1ccc(S(=O)(=O)N2CCOCC2)s1)Nc1nc2c(s1)CCCC2,2.3,-0.3,20,9
CC(=O)SCC(Cc1ccccc1)C(=O)NCC(=O)OCc1ccccc1 (stereo unspecified),-1.3,-5.2*,.,.
O=C(Cc1cccs1)NCCn1ccc2ccccc21,-0.096,-0.94,.,.
COC(=O)C1=C(CN2CCCc3ccccc32)NC(=O)NC1c1ccc(F)cc1 (stereo unspecified),0.54,-3.9*,.,.
SMILES,hDAT+cocaine,Cav32 inh,HIV Rev-RRE inh,EphB4 antag
Cc1cc(C(=O)N2CCN(Cc3ccc4c(c3)OCO4)CC2)on1,0.016,0.39,.,.
CC(C)(C)C(=O)[C@@H]1[C@@H]2C(=O)N(Cc3ccccc3)C(=O)[C@@H]2[C@H]2c3ccccc3C=CN12,2,-3.2,19,6
Oc1ccccc1C1=Nc2nc3ccccc3n2C(c2ccccc2)C1 (stereo unspecified),-0.64,-7.8*,15,-4
COc1ccc(OC)c(NC(=O)CN2C(=O)NC3(CCOc4ccccc43)C2=O)c1 (stereo unspecified),1.2,-0.19,6,-1
O=C(c1ccc(C#CC2(O)CCCCC2)cc1)N1CCN(Cc2ccccc2)CC1,1.7,-6.1*,-5,3
CCN(CC)c1ccc(/C=c2/sc3nnc(-c4ccccc4C)n3c2=O)cc1,0.23,-2.9,118*[fluorescence artefact?],-2
